Calls of active or inactive are those of the source. No cut-off for these calls is given here.
Tests used:
[1] = Antioxidant activity assessed as protection against […]-induced oxidation of DNA at 80 uM up to 675 mins
[2] = Antioxidant activity assessed as protection against Cu(2+)/[…]-induced DNA damage up to 180 mins by TBARS assay; type: functional
In short: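 DNA (2.0 mg/mL), CuSO4 (5.0 mM) and GSH (3.0 mM) in phosphate buffer (6.1 mM Na2HPO4, 3.9 mM NaH2PO4). Compound added from DMSO at 0.2 mM final. Incubated at 37 °C, with three tubes removed every 30 min and stopped with EDTA (30.0 mM final). TBARS read in the n-butanol layer at 535 nm. Oxidative percentage = (A_x/A_0) × 100 at 150 min relative to control.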

[3] = Antioxidant activity against beta-carotene and linoleic acid assessed as inhibition of bleaching of beta-carotene at 13.3 uM measured up to 540 mins by autooxidation assay; type: functional
In short: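 β-Carotene–linoleic acid emulsion with compound at 13.3 μM. Bleaching of β-carotene by peroxyl radicals from linoleic acid autoxidation was followed as absorbance at 460 nm and plotted against time.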

[4] = Antioxidant activity assessed as galvinoxyl radical scavenging activity measured up to 210 mins; type: functional
In short: (§1)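 Radical was dissolved in ethanol to about 1.00 absorbance: DPPH read at 517 nm, galvinoxyl at 428 nm. Compound in ethanol was added at 200 μM final and absorbance decay recorded. Percent scavenged = (1 − Abs_detect/Abs_ref) × 100, plotted against incubation time.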

[5] = Antioxidant activity assessed as protection against […]-induced oxidation of DNA […]; type: functional
[6] = test system: Radical scavenging activity; assay: Antioxidant activity assessed as DPPH radical scavenging activity measured up to 300 mins; type: functional
In short: as §1

IC50 [4] [µM]	IC50 [6] [µM]	SMILES	Activity [1]	Activity [2]	Activity [3]	Activity [5]
170	119	Cc1coc2c(O)c3oc(=O)cc(C)c3cc12	Active	Active	Active	Active
173	81.5	Cc1cc(=O)oc2c(O)c3occc3cc12	Active	Active	Active	Active

SMILES	IC50 [4] [µM]	IC50 [6] [µM]	Activity [1]	Activity [2]	Activity [3]	Activity [5]
O=c1ccc2cc3ccoc3c(O)c2o1 [XANTHOTOXOL]	188	69.6	Active	Active	Active	Active
